Compound activity (PubChem BioAssay)
MrgX1 antagonist: human MrgX1 receptor antagonism, primary screen; B-score at 10 µM; AID 588676; 310,000 tested, 1.3% active; MRGX1-HEK293 calcium flux, Fluo-4, BAM8-22 antagonism; active compounds read low;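 active = calcium-response B-score plate-corrected more than 3 library SD below zero, starting fluorescence within 5 deviations, no agonist response on first addition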;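 note: peak minus trough fluorescence over baseline after final BAM8-22 challenge near maximal dose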
Target sequence (Q96LB2 whole entry, looked up): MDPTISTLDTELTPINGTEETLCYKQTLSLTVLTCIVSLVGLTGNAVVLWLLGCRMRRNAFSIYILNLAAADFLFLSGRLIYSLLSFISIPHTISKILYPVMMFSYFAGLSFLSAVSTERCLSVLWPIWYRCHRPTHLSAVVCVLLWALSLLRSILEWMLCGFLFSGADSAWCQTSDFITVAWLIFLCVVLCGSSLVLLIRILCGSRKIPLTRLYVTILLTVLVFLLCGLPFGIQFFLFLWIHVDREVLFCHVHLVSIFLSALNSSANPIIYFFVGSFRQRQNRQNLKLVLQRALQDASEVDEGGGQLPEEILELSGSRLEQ
RGS4 block: human RGS4 inhibition | HEK293 M3R/RGS4 inducible, Fluo-4 calcium flux; active compounds read high; triggered by carbachol at its EC20 | 310,000 tested, 0.45% active | B-score at 10 µM | P49798;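 active = B-score, a plate-corrected calcium signal, over three deviations above library mean, with baseline fluorescence within five deviations of library mean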;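 note: RGS4 expression induced by doxycycline in cells with stable M3 receptor; B-score is computed from the integrated fluorescence ratio over baseline after carbachol; higher B-score means a larger calcium signal and so more RGS4 inhibition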
Target sequence (P49798 whole entry, looked up): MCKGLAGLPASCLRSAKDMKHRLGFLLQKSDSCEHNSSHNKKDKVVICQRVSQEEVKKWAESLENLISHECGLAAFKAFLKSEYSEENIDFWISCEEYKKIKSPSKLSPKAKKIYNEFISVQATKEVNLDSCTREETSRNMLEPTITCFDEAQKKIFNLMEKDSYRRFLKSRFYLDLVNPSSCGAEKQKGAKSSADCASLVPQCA
RGS4 pot: potentiators or activators of RGS4; HEK293 M3R/inducible RGS4, carbachol calcium flux Fluo4; active compounds read low; B-score at 10 µM; 310,000 tested, 0.92% active;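 active = B-score of the integrated calcium signal more than 4 SD below the library mean, with starting fluorescence not abnormally high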;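 note: negative B-score means reduced calcium response which marks RGS4 activation or potentiation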
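test system = HEK293 cells with stable M3R and inducible RGS4 | schedule = recording 10 s baseline at 1 Hz, 100 s post-agonist | technique = Fluo4-AM (2 µM) calcium-flux fluorescence, kinetic read | measure = Agonist-evoked peak-minus-minimum fluorescence over baseline, integrated ratio, B score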
MrgX1 PAM: allosterically activates human MrgX1 receptor signaling; MrgX1-HEK293, Fluo-4 calcium flux, FDSS; active compounds read high; B-score at 10 µM; 310,000 tested, 0.63% active;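 active = plate-corrected calcium response at least 3 library SD above typical, normal starting fluorescence, not activating the receptor alone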;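 note: compound read alongside a low EC10 to EC30 dose of BAM8-22 agonist; peak minus trough fluorescence over baseline measured at the second addition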
MrgX1 ag: human MrgX1 receptor agonism, primary screen | Q96LB2 | MrgX1-HEK293 cells, Fluo-4 calcium fluorescence, agonist mode; active compounds read high | B-score at 10 µM | 310,000 tested, 0.44% active;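 active = calcium response B-score plate-corrected fluorescence ratio at least 3 library SD, with starting fluorescence B-score inside 5 SD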
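Assay system: stable human MrgX1 HEK293 cell line. Quantity: 15,000 cells per well. Schedule: cells plated overnight, dye loaded 0.5 h 37 °C, 0.5 h room temperature. Detection: Fluo-4 NW calcium-flux fluorescence, kinetic read. Read-out basis: peak-minus-minimum fluorescence over baseline, converted to B scores. Control set: positive and negative control wells on each plate.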
MrgX1 antag conf: confirmation of human MrgX1 receptor antagonists; MrgX1-HEK293, BAM8-22 calcium flux, Fluo-4; active compounds read low; AID 602420; remaining BAM8-22 calcium response % of control (active compounds read low), % at 10 µM; shares compounds with MrgX1 antagonist; 2,300 tested, 19% active;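 active = remaining agonist calcium response no higher than 100% minus 3 SD of agonist-only control wells, with starting fluorescence near control levels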;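 note: agonist BAM8-22 given at a near maximal EC90 to ECmax level; peak minus minimum fluorescence divided by baseline after agonist addition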
HEK293 Ca flux: MrgX1 antagonist counter-screen hit in parental HEK293 cells; shares compounds with MrgX1 antagonist; Fluo-4 calcium fluorescence, FDSS; fluorescence ratio F(max-min)/F0 at 10 µM; 4,000 tested, 2% active;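 active = duplicate-averaged calcium fluorescence ratio at least three times the standard deviation of buffer wells, a nonspecific response in parental cells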
HEK293 Ca counter: MrgX1 allosteric activator counter-screen hit in parental HEK293 cells; shares compounds with MrgX1 antagonist; parental HEK293 calcium flux, Fluo-4 fluorescence ratio; active compounds read high; fluorescence ratio F(max-min)/F0 at 10 µM; 4,000 tested, 0.4% active;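 active = calcium fluorescence ratio, averaged over duplicates, at least 3 SD of the buffer-well ratio, meaning a nonspecific response in receptor-free cells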;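 note: untransfected parental HEK293 lacking MrgX1 used as counterscreen for MrgX1 allosteric activators; fluorescence change taken during the second addition on a kinetic imager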
HEK293 Ca cntr2: MrgX1 activator counter-screen hit in parental HEK293 cells; 4,000 tested, 8.7% active; fluorescence ratio F(max-min)/F0 at 10 µM; Fluo-4 calcium fluorescence (FDSS); active compounds read high; shares compounds with MrgX1 antagonist;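 active = calcium fluorescence ratio at least three times the spread of buffer wells, meaning a non-specific response in parental cells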
Hits are given with their value; 0 = inactive; - = not tested or not shown. Shown are actives, neighbours in structure and some others; about 3.5% of the full set was active somewhere.

SMILES	MrgX1 antagonist	RGS4 block	RGS4 pot	MrgX1 PAM	MrgX1 ag	MrgX1 antag conf	HEK293 Ca flux	HEK293 Ca counter	HEK293 Ca cntr2
Cc1oc(-c2ccccc2)nc1C(=O)Nc1nccs1	-5.69	0	0	0	0	0	0	0	0
O=C(CN1CCC(O)CC1)N1c2ccccc2C=Cc2ccccc21	0	0	0	0	0	-	-	-	-
Cc1ccc(Cl)cc1N(CC(=O)NCc1ccccc1)S(C)(=O)=O	0	0	0	0	0	-	-	-	-
Cc1cc(C(=O)CSc2nc3ccccc3[nH]2)c(C)n1CC1CCCO1 (stereo not given)	-8.1	0	0	0	0	9.7%	0	0	0
COc1cc(/C=C/c2[nH]c(=O)[nH]c(=O)c2[N+](=O)[O-])ccc1OCCC(C)C	0	0	0	0	0	-	-	-	-
O=C(CNC(=S)NC(=O)c1ccc(F)cc1)c1ccccc1	-4.7	0	0	0	0	0	0	0	0
COc1ccc(NC(=O)CSc2nnc(CN3CCOCC3)n2C)cc1Cl	-7.05	0	0	0	0	0	0	0	0
COc1ccc(OC)c(C(=O)/C=C/c2cccnc2)c1	0	0	0	0	0	-	-	-	-
CCOC(=O)C1=C(COC(=O)/C=C/c2ccccc2F)NC(=O)NC1C (stereo not given)	0	0	0	0	0	-	-	-	-
Fc1ccc(NC(=S)Nc2cccnc2)cc1	0	0	0	0	0	-	-	-	-
Cc1ccc2nc(C(C)O)[nH]c2c1 (stereo not given)	-7.1	0	0	0	0	64%	0	0	0
O=C(NC(=S)NCCc1ccccc1)C1CCCCC1	0	0	0	0	0	-	-	-	-
O=C(CC(=O)c1cccc([N+](=O)[O-])c1)Nc1ccccc1Cl	0	0	0	0	0	-	-	-	-
CN1[C@@H]2CCC[C@H]1CC(NC(=O)c1nn(C)c3ccccc13)C2 (stereo not given in full)	0	-	-	0	0	-	-	-	-
CCCOC(=O)c1ccc(NC(=O)C(CC)CC)cc1	-6.4	0	0	0	0	0	0	0	0
CCOC(=O)c1ccccc1NC(=O)C1CC(=O)N(c2ccccc2)C1 (stereo not given)	0	0	0	0	0	-	-	-	-
Cn1c(C(=O)N2CCC(C(N)=O)CC2)cc2cc(Cl)ccc21	-6.1	0	0	0	0	0	0	0	0
CC(C)Sc1nc(C(F)(F)F)cc(=O)n1-c1ccccc1	-8.2	0	0	0	0	0	0	0	0
Cc1cc(N2C(=O)CC(N3CCN(c4ccc(C(=O)c5cccs5)cc4)CC3)C2=O)no1 (stereo not given)	-5	0	0	0	0	0	0	0	0
O=C(NCc1ccc(Cl)cc1)C(=O)NCC(c1cccnc1)N1CCN(c2ccc(F)cc2)CC1 (stereo not given)	-4.7	0	0	0	0	77%	0	0	0
Cc1ccc(C)c(S(=O)(=O)N2CCN(C(=O)CSC(=S)N3CCCC3)CC2)c1	-5.26	0	0	0	0	0	0	0	0
CC1CCCC(NC(=O)CCS(=O)(=O)c2cc3c(cc2Cl)NC(=O)CO3)C1C (stereo not given)	0	0	0	0	0	-	-	-	-
Cc1nnc(N2C(=O)C(O)=C(C(=O)c3ccco3)C2c2ccc(C(C)C)cc2)s1 (stereo not given)	0	0	0	0	0	-	-	-	-
Cc1ccc(C(CC(=O)NCCCN(C)C)c2ccc(OC(C)C)cc2)cc1 (stereo not given)	0	0	0	0	0	-	-	-	-
O=C(CN1C(=O)NC2(CCCCC2)C1=O)Oc1ccc2c(C(F)(F)F)cc(=O)oc2c1	0	0	0	0	0	-	-	-	-
SMILES	MrgX1 antagonist	RGS4 block	RGS4 pot	MrgX1 PAM	MrgX1 ag	MrgX1 antag conf	HEK293 Ca flux	HEK293 Ca counter	HEK293 Ca cntr2
C=CCn1c(C)cc(C(=O)CSc2nc3ccccc3[nH]2)c1C	-6.7	0	0	0	0	71%	0	0	0
Cc1cc(C)c(S(=O)(=O)c2cccc(Cl)c2)c(=O)[nH]1	0	0	0	0	0	-	-	-	-
COC(=O)c1[nH]c2ccc(C)cc2c1NS(=O)(=O)c1ccc(F)c(C)c1	-6.8	0	0	0	0	0	0	0	0
O=C(NCc1ccco1)C1CCCN(S(=O)(=O)c2ccc(Br)cc2)C1 (stereo not given)	0	0	0	0	0	-	-	-	-
CC1CCN(C(=O)COc2ncnc3ccccc23)CC1	0	0	0	0	0	-	-	-	-
CS(=O)(=O)c1ccc(CNC(=O)C2(C(F)(F)F)C/C(=C/CCO)CCCO2)cc1 (stereo not given)	-4.8	0	0	0	0	0	0	0	0
Cc1cccc(NS(=O)(=O)c2cc3c(cc2C)n(C)c(=O)c(=O)n3C)c1	0	0	0	0	0	-	-	-	-
COCC(=O)Nc1nnc(COc2ccc(Cl)cc2)s1	-7.1	0	0	0	0	0	0	0	0
OC(CNCc1ccccc1C(F)(F)F)C(F)(F)F (stereo not given)	0	0	0	0	0	-	-	-	-
O=C(NCC(=O)N1CC=C(c2ccccc2)CC1)c1ccco1	0	0	0	0	0	-	-	-	-
O=C(O)c1n[nH]c2c1CC(C1CCCCC1)CC2 (stereo not given)	0	-	-	0	0	-	-	-	-
CCOc1ccc(NC(=O)CSc2nc3ccccc3c(=O)n2CCCC(=O)NCCCN2CCCC2=O)cc1	0	0	0	0	0	-	-	-	-
COCCN(CCOc1cc(C)cc(C)c1)Cc1ccc(Cl)cc1	0	0	0	0	0	-	-	-	-
O=C(NCc1ccco1)c1ccc(CS(=O)Cc2ccc(Cl)cc2)o1 (stereo not given)	0	0	0	0	0	-	-	-	-
O=C(Cn1cnc(S(=O)(=O)N2CCOCC2)c1)Nc1ccc(OC(F)(F)F)cc1	0	0	0	0	0	-	-	-	-
COc1ccc(-n2c(=S)[nH]c3cc(C(=O)Nc4ccc(C)c(F)c4)ccc3c2=O)c(OC)c1	-5.04	0	0	0	0	0	0	0	0
CCOC(=O)C1=C(CC)Nc2ccccc2N=C1NC(=O)Nc1ccc(Cl)c(Cl)c1	-6.1	0	0	0	0	50%	0	0	0
CCOc1ccc(C(=O)NCc2ccccc2)cc1Br	-5.38	0	0	0	0	85.1%	0	0	0
COc1ccc(Cl)cc1S(=O)(=O)NCc1cccnc1	-5.7	0	0	0	0	0	0	0	0
CC1CCN(C2CCN(S(=O)(=O)c3ccc(F)cc3)CC2)CC1	0	0	0	0	0	-	-	-	-
